# GPR7 antagonist = antagonists of human GPR7 (neuropeptides B/W receptor 1) | P48145 | GPR7-expressing cells, fluorescence antagonist assay | inhibition, % at 4.4 µM | 290,000 compounds, 1.1% hits; in the data active = inhibition above about 16%, passing the limit was not always enough;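 also: cells stimulated with the agonist NPW; 0% = agonist with vehicle and 100% = vehicle without agonist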
# DAGLB inhibitor = blocks human DAGLB lipase activity; inhibition, % at 5.17 µM; 340,000 compounds, 0.059% hits; Q8NCG7; HEK293T DAGLB membrane lysate, EnzChek fluorogenic substrate; AID 504411; in the data active = inhibition above about 34%;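 also: 0% = enzyme with vehicle and 100% = wells lacking enzyme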
# Target sequence (Q8NCG7 whole entry, looked up): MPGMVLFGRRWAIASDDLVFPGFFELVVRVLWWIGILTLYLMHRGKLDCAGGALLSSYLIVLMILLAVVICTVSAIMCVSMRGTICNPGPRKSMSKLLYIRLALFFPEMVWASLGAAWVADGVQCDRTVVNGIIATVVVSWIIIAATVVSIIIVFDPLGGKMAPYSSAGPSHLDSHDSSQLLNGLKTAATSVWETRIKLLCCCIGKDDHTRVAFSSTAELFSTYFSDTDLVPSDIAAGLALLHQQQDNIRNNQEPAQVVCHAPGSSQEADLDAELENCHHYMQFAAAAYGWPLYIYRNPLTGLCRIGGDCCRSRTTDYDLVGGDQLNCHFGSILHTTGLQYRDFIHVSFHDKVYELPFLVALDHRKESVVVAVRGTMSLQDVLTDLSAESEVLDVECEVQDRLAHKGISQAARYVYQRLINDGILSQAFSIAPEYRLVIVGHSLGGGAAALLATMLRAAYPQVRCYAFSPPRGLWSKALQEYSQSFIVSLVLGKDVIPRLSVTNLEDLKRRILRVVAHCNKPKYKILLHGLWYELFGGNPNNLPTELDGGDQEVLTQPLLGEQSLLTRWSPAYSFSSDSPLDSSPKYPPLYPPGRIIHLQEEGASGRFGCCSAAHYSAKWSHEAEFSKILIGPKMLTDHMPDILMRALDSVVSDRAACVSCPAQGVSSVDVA
# TAAR1 ag = agonists of human TAAR1. 360,000 compounds, 0.99% hits. CHO RD-HGA16 TAAR1, Fluo-8 calcium fluorescence; vehicle wells 0%, saturating PEA agonist 100%. Q96RJ0. activation, % at 3 µM. AID 624467;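 active = activation above the mean activation of all test compounds in the run plus 3 SD, cut at about 38% in these data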
#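 System: CHO-derived RD-HGA16 cells with stable Gα16 and human TAAR1. Times: 17-24 h plating, Fluo-8 75 min 37 °C, 30 min RT. Measured by: calcium-sensitive Fluo-8 signal, excitation 470-495, emission 515-575 nm. Read-out basis: % activation relative to PEA EC100 response. Control set: DMSO and PEA EC100. Repeats: no replicates (n 1).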
# TAAR1 antagonist = human TAAR1 antagonism. inhibition, % at 3 µM. Q96RJ0. CHO RD-HGA16 TAAR1, Fluo-8 calcium fluorescence, antagonist. AID 624466. 360,000 compounds, 1.5% hits;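 active = inhibition above a per-plate cutoff, the mean inhibition of test compounds on that plate plus 3 SD, cut at about 49% in these data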;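 also: 0% = DMSO plus EC80 beta-PEA response and 100% = DMSO alone without agonist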
#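 Test system – hTAAR1-expressing CHO RD-HGA16 cells, Gα16-coupled · Reagent – β-PEA at EC80 concentration, post-compound challenge · Compound dosing – 3 µM, single point · Timing – 140 s kinetic read after compound, 140 s after agonist · Detection – Fluo-8 intracellular calcium dye fluorescence, real-time kinetic reads · Control set – DMSO and EC80 PEA controls · Repeats – n of 1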
# MPTP inh = blocks calcium-induced mitochondrial swelling. isolated mouse mitochondria, Ca2+ swelling absorbance, 30 min. inhibition, % at 10 µM. 360,000 compounds, 1.4% hits;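 active = inhibition of 50% or more, scaled per plate between neutral and stimulator controls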;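 also: 0% = DMSO wells given calcium and 100% = 1 mM EGTA wells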
# Active calls of the source: *; x = no result given. An excerpt weighted towards active compounds, which were near 4% of everything screened.
SMILES,GPR7 antagonist,DAGLB inhibitor,TAAR1 ag,TAAR1 antagonist,MPTP inh
CCOC(=O)COc1ccc(S(=O)(=O)Nc2ccc(C)cc2)cc1,0.2,-4.9,49.5*,6.5,2.0
CN(CCOC(=O)c1ccc2c(c1)OCCO2)Cc1ccccc1,20.0*,-3.5,-1.1,5.0,-0.7
COc1ccc(NC(=S)Nc2ccc(OC(F)F)cc2)cn1,2.3,1.2,4.7,-2.2,10.4
CCOC(=O)c1ccc(NC(=O)c2nc(S(=O)(=O)Cc3ccccc3)ncc2Cl)cc1,21.7,2.1,-1.9,16.2,-5.4
CN(c1ccccc1)S(=O)(=O)c1cccc(NC(=O)c2cccc(C#N)c2)c1,x,-3.0,21.5,66.0*,7.2
O=C(Nc1ccc(Cc2ccc(NC(=O)Nc3cccnc3)cc2)cc1)Nc1cccnc1,x,1.6,2.0,-37.0,-1.3
CNC(=O)C1Cc2c(-c3ccc(Cl)cc3)ccnc2O1 (centres undefined),x,x,-0.3,-11.6,1.1
O=C(NCc1ccco1)c1cccc(-c2cncc3nccn23)c1,x,x,0.8,-2.1,-1.2
COc1cc(/C=C/c2nc(N)nc(-c3ccccc3O)n2)cc(OC)c1OC,-4.0,-5.5,8.7,47.2,-0.4
COC(=O)C1=C(C)N(Cc2ccccc2C(F)(F)F)C(=NCc2ccccc2)NC1c1cccc(C(F)(F)F)c1 (centres undefined),x,x,6.3,-27.8,x
COc1ccc(-c2nn(-c3ccccc3)cc2/C=N/NC(=O)c2ccc(Br)o2)cc1,-20.4,-1.7,17.9,61.0*,5.9
CCCn1c(=O)c2ccccc2n2c(SCC(=O)NCc3cccs3)nnc12,17.7*,2.0,1.3,-0.8,-0.4
O=C(Nc1ccccc1Cl)c1ccccc1CC(O)(c1ccccc1)c1ccccc1,x,-13.1,2.2,53.8*,2.3
CC1C(=O)N(Cc2cn(Cc3ccco3)nn2)CCS(=O)(=O)N1Cc1ccc(-c2cccc(N(C)C)c2)cc1 (centres undefined),x,0.3,1.4,-13.6,-1.4
CCCCNc1c(-c2ccc(SC(C)CC)c(OC)c2)nc2ccc(Cl)cn12 (centres undefined),x,-22.5,-0.3,61.6*,1.1
COc1cccc(N=Nc2ccc(O)c3ncccc23)c1,-11.1,25.6,17.7,70.3*,4.5
Cc1c(C(=O)NCCc2ccccc2)oc2ccc(S(=O)(=O)N3CCOCC3)cc12,8.5,-1.8,38.1*,28.9,-2.6
Cc1cc(C(=O)COC(=O)c2ccc(Cl)c(S(N)(=O)=O)c2)c(C)n1C1CC1,x,1.2,10.5,48.8*,-1.7
CC(C)(C)c1ccc(C(=O)N2CCC2(C)C(=O)NCc2cccc3ccccc23)cc1 (centres undefined),x,x,-0.8,-36.0,-0.1
O=C(NCCc1ccccc1)C(c1cccs1)N(C(=O)CCl)c1ccc(Cl)cc1 (centres undefined),22.5*,22.3,22.8,26.9,-1.7
CNC(=O)c1ccsc1NC(=O)CS(=O)(=O)c1ccc(F)cc1,x,-1.1,3.9,13.6,0.3
COc1ccc(C(=S)Nc2ccc(C)cc2)cc1,-8.3,-1.8,0.0,9.8,-0.8
COc1cccc(N=Nc2ccc3cccnc3c2O)c1,3.9,26.0,37.3,73.7*,6.2
CCSC(=O)N(CC)CC(=O)Nc1c(CC)cccc1CC,20.7*,2.0,x,x,-1.3
OCCNc1nc(Nc2ccc(Br)cc2)nc2ccccc12,2.0,x,65.2*,60.4*,x
SMILES,GPR7 antagonist,DAGLB inhibitor,TAAR1 ag,TAAR1 antagonist,MPTP inh
Cc1cccc(N(CC(=O)NCc2ccc3c(c2)OCO3)C(=O)CCC(=O)Nc2ccccn2)c1C,-2.1,4.4,19.3,52.4*,-4.1
C=CCC[C@H](Cc1ccc(F)cc1)C(=O)OC[C@@H](NC(=O)[C@@H](CC=C)CC(=O)N[C@@H](CO)Cc1ccccc1)C(C)(C)C,x,-6.8,13.2,50.9*,1.4
C#CCNC(=O)C1=C[C@@H](c2csc3ccccc23)C[C@@H](OCc2ccc(CO)cc2)O1,6.4,-0.4,20.0,53.7*,-2.3
CCOC(=O)/C=C/C(=O)Nc1ccc(S(=O)(=O)Nc2c(C)cc(C)cc2C)cc1,-7.4,7.4,-0.4,9.9,38.3
CCc1nc2ccc(C(=O)Nc3cccc(OC)c3)cn2c1N(CC)Cc1cccc(Br)c1,x,x,-0.1,-12.1,-2.2
O=C(Nc1ncc(Cc2ccc(SC(F)F)cc2)s1)c1ccc(OC(F)F)cc1,7.9,-2.6,45.9*,-0.9,28.3
Cn1c2ccccc2c(=O)c2c(=O)n(-c3ccccc3)c(C3CCCCC3)nc21,-6.6,-0.9,9.9,-30.4,2.3
CCOC(=O)/C=C/S(=O)(=O)c1ccc(NC(C)=O)cc1,18.1*,-3.1,10.2,2.8,0.0
COc1ccc(C2CC(=O)C(c3cccc(OC)c3)=CN2Cc2ccccc2)cc1 (centres undefined),x,x,-0.9,8.2,x
CCOC(=O)C1=C(Cn2cnc3ccccc32)NC(=O)NC1c1cc(C)ccc1C (centres undefined),7.2,3.4,57.9*,65.3*,0.0
CCCN1CCCCC(NC(=O)c2ccc3ccccc3c2)C1=O (centres undefined),x,x,0.1,-11.0,x
COc1cc(C(=O)Nc2ccc(-c3nnc(-c4ccco4)o3)cc2)cc(OC)c1OC,0.5,2.7,10.6,51.6*,1.5
Cc1ccc(C(=O)Oc2cccc(NC(=O)c3cccs3)c2)cc1S(=O)(=O)N1CCOCC1,-3.5,-5.8,11.2,57.1*,1.9
COc1ccc(-c2ccc3c(n2)CCCN3S(=O)(=O)c2ccccc2C)cc1,x,x,-0.9,19.3,x
CC(=O)N1CCN(c2ccccc2NC(=O)c2cc3ccccc3o2)CC1,-2.6,-6.4,10.0,52.3*,-0.5
FC(F)(F)c1nc(-c2cccs2)ncc1-c1nnnn1-c1ccc(Cl)cc1,-14.8,-8.8,6.1,58.7*,24.5
CCOc1ccccc1NC(=O)COC(=O)C1COc2ccccc2O1 (centres undefined),x,-2.8,-0.9,0.8,0.9
COc1ccccc1Cc1c(-c2cccc(Br)c2)nc2ccc(C)cn12,x,x,3.8,-28.2,x
CC1(C)CC(=O)C=C(NC2CCCCCC2)C1,14.8*,-1.1,8.6,-37.1,0.9
CN(C)c1cccc(CNC(=O)c2csc([C@H]3C[C@H](O)[C@@H](CO)O3)n2)c1,x,x,1.6,-3.9,0.3
O=C(NC(=S)NNC(=O)[C@H]1C[C@@H]1c1ccccc1)c1ccc(F)cc1,7.1,-3.8,41.0*,62.7*,0.3
